The list is not random: actives were taken first. Their share in the collection is about 3.5%.
PGC1a acetyl inh: lowers PGC1a acetylation signal in U2OS cells; AlphaScreen anti-acetyl-lysine; with virally co-expressed GCN5 acetyltransferase; inhibition, % at 15.6 µM; hit rate 0.17% among 350,000; AID 651687;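 active = every replicate shows inhibition of at least 40%; inconclusive = mean inhibition at least 40% but some replicate below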
FGF22 binding: shifts melting point of recombinant human FGF22; Q9HCT0; activity (Tm shift, normalised), % at 9.99 µM; recombinant FGF22 thermal shift, SYPRO orange fluorescence; percent of sucrose octasulfate shift, DMSO zero; hit rate 1.5% among 340,000; AID 651658;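 active = mean Tm shift, scaled 0 neutral to 100 positive control, at about 1.3% or above, every replicate too, limit read from the data; inconclusive = no clear call, values can overlap the other calls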
Cneo AK release: causes C. neoformans cell lysis; lysis activity, % at 15 µM; hit rate 0.2% among 360,000; adenylate kinase release luminescence, 4 h; normalised: neutral wells 0, clomiphene wells 100;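 active = mean lysis activity across replicates of at least 80%, whatever share of replicates individually reach that level; inactive = mean lysis activity below 80%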
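Material: C. neoformans cells | Amount: Yeast cell density of 5 × 10^6 cells/mL | Medium: Fresh YPD growth medium | Dosing: Single dose | Times: Static 4 h at 37 °C with compound, 1 h detection | Detection: AK luminescence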
HIV Env fusion: inhibitors of HIV Env-mediated cell fusion; hit rate 1.1% among 360,000; HeLa-JRFL Env/CEM21 cell fusion, luciferase; AID 651610; inhibition, % at 12.3 µM;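 active = mean replicate inhibition score of at least 50 and every replicate individually at or above 50; inconclusive = only one of the two criteria met; inactive = mean below 50 and not all replicates reaching 50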
rRNA inh HTS: inhibits bacterial ribosomal RNA function over humanized ribosomes | hit rate 1.6% among 350,000 | E. coli WT GFP vs humanized-ribosome RFP mutants, fluorescence, 24 h; hits give low values; DMSO median 0, no signal -100 | GFP signal change (wild-type ribosome), % (no concentration beside the values);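 active = significant combined selectivity score with lowered wild-type GFP, culture density cut under 30%, mutant RFP and density less affected; inactive = any of these conditions unmet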
ERAP1 inh: blocks human ERAP1 aminopeptidase activity; AID 652197; inhibition, % at 10.7 µM; Q9NZ08; recombinant ERAP1, Leu-AMC fluorescence, 60 min; hit rate 0.15% among 340,000;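 active = mean replicate inhibition of at least 30%, or all replicates individually reaching that 30% level; inactive = mean below 30% and not every replicate reaching it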
Target sequence (Q9NZ08 whole entry, looked up): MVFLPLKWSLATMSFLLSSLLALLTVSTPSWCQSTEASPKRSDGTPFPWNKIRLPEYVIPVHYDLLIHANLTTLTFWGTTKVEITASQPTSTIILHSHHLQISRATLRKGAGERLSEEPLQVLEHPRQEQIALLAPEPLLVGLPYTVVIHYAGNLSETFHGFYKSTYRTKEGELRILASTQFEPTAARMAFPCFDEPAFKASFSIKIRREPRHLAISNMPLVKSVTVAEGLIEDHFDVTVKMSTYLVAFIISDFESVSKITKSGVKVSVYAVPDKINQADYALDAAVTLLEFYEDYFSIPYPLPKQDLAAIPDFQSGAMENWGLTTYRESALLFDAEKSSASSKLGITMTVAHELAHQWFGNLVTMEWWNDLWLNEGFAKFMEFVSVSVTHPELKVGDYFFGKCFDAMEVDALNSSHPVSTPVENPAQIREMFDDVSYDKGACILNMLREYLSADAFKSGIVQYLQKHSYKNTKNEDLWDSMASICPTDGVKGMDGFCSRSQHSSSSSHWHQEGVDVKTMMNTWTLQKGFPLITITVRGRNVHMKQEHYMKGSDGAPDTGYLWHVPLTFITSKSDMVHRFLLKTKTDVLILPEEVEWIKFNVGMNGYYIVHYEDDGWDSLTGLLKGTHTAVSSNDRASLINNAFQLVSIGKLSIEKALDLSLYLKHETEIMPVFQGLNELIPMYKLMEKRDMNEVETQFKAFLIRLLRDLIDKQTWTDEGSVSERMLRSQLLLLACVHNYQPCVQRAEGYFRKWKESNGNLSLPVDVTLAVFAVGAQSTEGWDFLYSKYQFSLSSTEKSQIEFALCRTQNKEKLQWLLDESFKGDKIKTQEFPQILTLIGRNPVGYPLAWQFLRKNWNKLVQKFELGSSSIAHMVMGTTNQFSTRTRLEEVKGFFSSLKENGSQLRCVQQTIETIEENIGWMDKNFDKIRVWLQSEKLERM
Numbers stand for hits; [ ] = remark or other dose.

What do the screens show for `Cc1ccccc1C(=O)N[C@@H](CC(C)C)C(=O)N1CCC[C@H]1C(=O)NCc1ccccc1`?
FGF22 binding: inactive; HIV Env fusion: inactive; rRNA inh HTS: inactive; ERAP1 inh: inactive

What do the screens show for `CC[C@@H]1CC=C[C@H]2[C@H]1C(=O)N(Cc1ccccc1)[C@H]2c1ccoc1`?
PGC1a acetyl inh: inactive; Cneo AK release: inactive

How did Cn1c(=O)c2c(nc(N/N=C/c3ccncc3)n2Cc2ccccc2)n(C)c1=O do in these assays?
PGC1a acetyl inh: inactive; FGF22 binding: inactive; Cneo AK release: inactive; HIV Env fusion: inactive; rRNA inh HTS: -29; ERAP1 inh: inactive

Results for Cc1ccc(NC(=O)CNC(=O)N2CC(=O)Nc3ccccc32)cc1F ?
PGC1a acetyl inh: inactive; FGF22 binding: inactive; Cneo AK release: inactive; HIV Env fusion: inactive; rRNA inh HTS: inactive; ERAP1 inh: inactive

How did COc1cc(O)c(C(=O)O)c(CCc2ccccc2)c1 do in these assays?
PGC1a acetyl inh: inactive; FGF22 binding: inactive; Cneo AK release: inactive; HIV Env fusion: inactive; rRNA inh HTS: inactive; ERAP1 inh: inactive

Results for CCCNC(=O)N1CC2(CCN(C(=O)CCC)CC2)c2c(n(C)c3cc(OC)ccc23)[C@@H]1CO ?
PGC1a acetyl inh: inactive; FGF22 binding: inactive; rRNA inh HTS: inactive; ERAP1 inh: inactive

What do the screens show for `COC(=O)c1cc(NC(=O)Nc2cccc(Cl)c2)ccc1Cl`?
PGC1a acetyl inh: inactive; FGF22 binding: inactive; Cneo AK release: inactive; rRNA inh HTS: -51; ERAP1 inh: inactive

What do the screens show for `Cc1ccc(-c2nnc(SCC(N)=O)n2C)cc1`?
PGC1a acetyl inh: inactive; FGF22 binding: 43; Cneo AK release: inactive; HIV Env fusion: inactive; rRNA inh HTS: inactive; ERAP1 inh: inactive

What do the screens show for `Clc1ccc(OCc2nnc(SCc3nc4ccccc4[nH]3)n2Cc2ccco2)cc1`?
Cneo AK release: inactive; HIV Env fusion: 56

Results for O=C(NC(=S)Nc1ccc(Cc2ccncc2)cc1)c1ccccc1F ?
PGC1a acetyl inh: inactive; FGF22 binding: 44; HIV Env fusion: inactive; rRNA inh HTS: inactive; ERAP1 inh: inactive

What do the screens show for `CCOc1ccc(/C=C/C(=O)c2cc(Br)ccc(=O)c2O)cc1`?
FGF22 binding: inactive; HIV Env fusion: 64; rRNA inh HTS: inactive; ERAP1 inh: inactive

What do the screens show for `COc1cc2cnc(-c3ccccc3)c(-c3ccc(C(F)(F)F)cc3)c2cc1OC`?
FGF22 binding: inactive; Cneo AK release: inactive; HIV Env fusion: 84; rRNA inh HTS: inactive; ERAP1 inh: inactive

What do the screens show for `COc1ccc(CC(=O)NCc2ccc3c(c2)OCO3)cc1`?
PGC1a acetyl inh: inactive

What do the screens show for `COc1ccc2[nH]c3c(N4CC(C)OC(C)C4)ncnc3c2c1` (stereo unspecified)?
HIV Env fusion: inactive

How did CC1(C)OC(=O)C(=C2CCCN2)C(=O)O1 do in these assays?
Cneo AK release: inactive

How did Oc1[nH]c2ccc(Br)cc2c1N=NC(=S)NCC1CCCO1 (stereo unspecified) do in these assays?
PGC1a acetyl inh: inactive; FGF22 binding: inactive; Cneo AK release: inactive; HIV Env fusion: inactive; rRNA inh HTS: -32; ERAP1 inh: inactive

What do the screens show for `CCCCNC(=O)C[C@H]1C[C@@]2(C(=O)OC)C(=C[C@H](C(C)(C)C)O[C@@H]2C)N(Cc2ccc3c(c2)OCO3)C1=O`?
FGF22 binding: inactive; HIV Env fusion: 82; rRNA inh HTS: inactive; ERAP1 inh: inactive

What do the screens show for `Cc1ccc(Nc2nc(N)nc(CN3CCN(Cc4ccc5c(c4)OCO5)CC3)n2)c(C)c1`?
PGC1a acetyl inh: inactive; Cneo AK release: inactive; HIV Env fusion: inactive

What do the screens show for `Cc1cccc(C(=O)NCC(=O)OCC(=O)c2cc(C)n(CC3CCCO3)c2C)c1` (stereo unspecified)?
FGF22 binding: inactive; HIV Env fusion: inactive; rRNA inh HTS: inactive; ERAP1 inh: inactive

What do the screens show for `Cc1nnc(Sc2c(-c3ccccc3)c3ccc(Cl)cc3[nH]c2=O)s1`?
PGC1a acetyl inh: inactive; Cneo AK release: inactive; HIV Env fusion: inactive

What do the screens show for `CCC(C)c1ccccc1NC(=O)COc1ccc(-c2nnco2)cc1` (stereo unspecified)?
FGF22 binding: inactive; Cneo AK release: inactive; HIV Env fusion: inactive; rRNA inh HTS: inactive; ERAP1 inh: inactive

How did O=C(Nc1ccccc1N1CCCCC1)c1cc(S(=O)(=O)N2CCOCC2)ccc1F do in these assays?
PGC1a acetyl inh: inactive; FGF22 binding: inactive; Cneo AK release: inactive; HIV Env fusion: inactive; rRNA inh HTS: inactive; ERAP1 inh: inactive

What do the screens show for `CN1CCN(C(=O)C[C@H]2CC[C@H]3[C@@H](COC[C@@H](O)CN3C(=O)Nc3cc(Cl)cc(Cl)c3)O2)CC1`?
PGC1a acetyl inh: inactive; FGF22 binding: inactive; Cneo AK release: inactive; rRNA inh HTS: inactive; ERAP1 inh: inactive

Results for Cc1ccc(S(=O)(=O)N2CCC(C(=O)NCCN3CCOCC3)CC2)cc1C ?
PGC1a acetyl inh: inactive; FGF22 binding: inactive; Cneo AK release: inactive; HIV Env fusion: inactive; rRNA inh HTS: inactive; ERAP1 inh: inactive

What do the screens show for `Cc1nn(-c2ccccc2)c(N)c1N=Nc1cccnc1`?
FGF22 binding: inactive; HIV Env fusion: inactive; rRNA inh HTS: -22; ERAP1 inh: inactive

Results for O=C(Nc1ccc(Cl)cc1)c1sccc1-n1cccc1 ?
FGF22 binding: inactive; HIV Env fusion: inactive; rRNA inh HTS: inactive; ERAP1 inh: inactive

Results for COc1ccc(-c2nc3ccc(C)cn3c2CC2CCCCC2)cc1OC ?
PGC1a acetyl inh: inactive; FGF22 binding: inactive; Cneo AK release: inactive; HIV Env fusion: inactive; rRNA inh HTS: -29; ERAP1 inh: inactive

What do the screens show for `Cc1ccc(S(=O)(=O)Nc2ccc3c(c2)C(=O)N([C@H](C)CO)C[C@@H](C)[C@H](CN(C)Cc2ccc(C(F)(F)F)cc2)OCCCC[C@@H](C)O3)cc1`?
PGC1a acetyl inh: inactive; FGF22 binding: inactive; Cneo AK release: 117.8; HIV Env fusion: 65.1[16.7 µM]; rRNA inh HTS: inactive; ERAP1 inh: inactive

How did COc1ccc(N=Nc2cc(C)c(O)c(CN3CCCCC3)c2)cc1 do in these assays?
PGC1a acetyl inh: inactive; FGF22 binding: inactive; Cneo AK release: inactive; HIV Env fusion: inactive; rRNA inh HTS: -27; ERAP1 inh: inactive

What do the screens show for `COc1ccc(-c2csc(NC(=O)Cc3cc(OC)c(OC)c(OC)c3)n2)cc1OC`?
FGF22 binding: inactive; Cneo AK release: inactive; HIV Env fusion: inactive; rRNA inh HTS: inactive; ERAP1 inh: inactive

What do the screens show for `COCC(C)NCc1cccc2ccccc12` (stereo unspecified)?
PGC1a acetyl inh: inactive; FGF22 binding: inactive; HIV Env fusion: inactive; rRNA inh HTS: inactive; ERAP1 inh: inactive

Results for CC1C(=O)OC(c2ccc(Cl)cc2)C(C)(C)C1=O (stereo unspecified) ?
PGC1a acetyl inh: inactive; FGF22 binding: inactive; Cneo AK release: inactive; HIV Env fusion: inactive; rRNA inh HTS: inactive; ERAP1 inh: inactive

Results for Cc1ccc(S(=O)(=O)N[C@H]2C=C[C@H](CC(=O)N3CCC(Cc4ccccc4)CC3)O[C@H]2CO)cc1 ?
PGC1a acetyl inh: inactive; FGF22 binding: inactive; Cneo AK release: inactive; HIV Env fusion: 76.4[16.7 µM]; rRNA inh HTS: inactive; ERAP1 inh: inactive

Results for N=c1ccn(CC(=O)c2ccc(-c3ccccc3)cc2)cc1 ?
FGF22 binding: inactive; HIV Env fusion: 68.7; rRNA inh HTS: -41.1; ERAP1 inh: inactive

Bioassay records: PubChem BioAssay, Broad Institute
